In ChEMBL document CHEMBL3124921, “Discovery of nitropyridine derivatives as potent HIV-1 non-nucleoside reverse transcriptase inhibitors via a structure-based core refining approach” (Eur J Med Chem, 2014):

How the values were obtained:
[1] = Selectivity index, ratio of CC50 for human MT4 cells to EC50 for HIV-1 RES056 harboring reverse transcriptase K103N/Y181C double mutant infected in human MT4 cells; assay type: toxicity, cell-based; conditions: read-out: Ratio CC50/EC50
Method in brief: (§1)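 MT-4 cells are seeded at 6 × 10⁵ cells/mL. Serial fivefold compound dilutions go into two triplicate series, one mock-infected and one virus-infected. After 5 days, viability is read by MTT reduction to formazan, with absorbance at 540 and 690 nm. EC50 comes from infected wells and CC50 from mock-infected wells. SI = CC50/EC50.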

[2] = system: Human immunodeficiency virus 2; assay: Antiviral activity against HIV-2 ROD infected in human MT4 cells assessed as protection against virus-induced cytopathogenicity after 5 days by MTT assay; assay type: functional, organism-based; conditions: Human immunodeficiency virus 2, ISOLATE ROD, MT4, 120 h
Method in brief: (§2)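 Compounds added at the start as 10× stocks to triplicate wells, then serially diluted fivefold. Virus stock at […] CCID50 was added to MT-4 cells resuspended at 6 × 10⁵ cells/mL. Viability was read by MTT reduction to formazan five days post-infection, with absorbance measured at 540 and 690 nm. EC50 is the concentration protecting against virus-induced cytopathicity.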

[3] = system: Human immunodeficiency virus 1; assay: Antiviral activity against HIV-1 RES056 harboring reverse transcriptase K103N/Y181C double mutant infected in human MT4 cells assessed as protection against virus-induced cytopathogenicity after 5 days by MTT assay; assay type: functional, organism-based; conditions: Human immunodeficiency virus 1, RES056, MT4, 120 h; method in brief: as §1
[4] = Cytotoxicity against human MT4 cells assessed as growth inhibition after 5 days by MTT assay; assay type: cell-based
Method in brief: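 Mock-infected MT-4 cells (6 × 10⁵ cells/mL) were run in parallel triplicate wells with serial fivefold compound dilutions added from 10× stocks and culture medium instead of virus. Viability was measured by MTT at day 5, reading absorbance at 540 and 690 nm.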

[5] = Selectivity index, ratio of CC50 for human MT4 cells to EC50 for wild type HIV-1 3B infected in human MT4 cells; assay type: toxicity, cell-based; conditions: read-out: Ratio CC50/EC50
Method in brief: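 HIV-1 IIIB is added at 100–300 CCID50 per well to MT-4 cells seeded at 6 × 10⁵ cells/mL. Fivefold serial compound dilutions are run in triplicate, with a parallel mock-infected series for cytotoxicity. MTT viability is read at 540 and 690 nm after 5 days. SI = CC50 (mock-infected) / EC50 (infected).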

[6] = Selectivity index, ratio of CC50 for human MT4 cells to EC50 for HIV-2 ROD infected in human MT4 cells; assay type: toxicity, cell-based; conditions: read-out: Ratio CC50/EC50; method in brief: as §1
[7] = system: Human immunodeficiency virus 1; assay: Antiviral activity against wild type HIV-1 3B infected in human MT4 cells assessed as protection against virus-induced cytopathogenicity after 5 days by MTT assay; assay type: functional, organism-based; conditions: Human immunodeficiency virus 1, 3B, MT4, 120 h; method in brief: as §2
[8] = target: Human immunodeficiency virus type 1 reverse transcriptase (Human immunodeficiency virus 1, UniProt Q72547); assay: Inhibition of wild type HIV-1 reverse transcriptase using […] as template/primer assessed as inhibition of biotin-dUTP incorporation after 1 hr by microtiter plate ELISA reader analysis

SMILES	selectivity ratio [1]	EC50 [2]	EC50 [3]	CC50 at 120 h [4]	selectivity ratio [5]	selectivity ratio [6]	EC50 [7]	IC50 [8]
Cc1cn([C@H]2C[C@H](N=[N+]=[N-])[C@@H](CO)O2)c(=O)[nH]c1=O [ZIDOVUDINE]	> 5960	0.012 µM	0.016 µM	> 93.5 µM	> 12500	> 7720	–	–
Cc1cc(Br)c(Oc2cc(Nc3ccc(C#N)cc3)ncc2[N+](=O)[O-])c(Br)c1	< 1	> 23.6 µM	> 23.6 µM	23.6 µM	691	< 1	0.034 µM	10.4 µM
Cc1cc(C#N)cc(C)c1Oc1cc(Nc2ccc(C#N)cc2)ncc1[N+](=O)[O-]	< 1	> 36.1 µM	> 36.1 µM	36.1 µM	339	< 1	0.11 µM	8.5 µM
Cc1cc(Br)c(Nc2cc(Nc3ccc(C#N)cc3)ncc2[N+](=O)[O-])c(Br)c1	< 1	> 167 µM	> 167 µM	167 µM	43	< 1	3.85 µM	–
N#Cc1ccc(Nc2cc(Nc3c(F)cc(Br)cc3Br)c([N+](=O)[O-])cn2)cc1	< 1	> 149 µM	> 149 µM	149 µM	49	< 1	3.05 µM	–
CC(C)Nc1cccnc1N1CCN(C(=O)c2cc3cc(NS(C)(=O)=O)ccc3[nH]2)CC1 [DELAVIRDINE]	< 1	–	> 36.2 µM	> 36.2 µM	> 71	–	0.51 µM	–
Cc1cc(C)c(Nc2cc(Nc3ccc(C#N)cc3)ncc2[N+](=O)[O-])c(C)c1	< 1	> 262 µM	> 262 µM	262 µM	9	< 1	30.2 µM	–
Cc1ccc(Nc2cc(Oc3c(C)cc(C#N)cc3C)c([N+](=O)[O-])cn2)cc1	< 1	> 207 µM	> 207 µM	207 µM	< 1	< 1	> 207 µM	–
N#Cc1ccc(Nc2cc(Oc3c(Cl)cc(Cl)cc3Cl)c([N+](=O)[O-])cn2)cc1	< 1	> 16.2 µM	> 16.2 µM	16.2 µM	97	< 1	0.17 µM	–
Cc1ccnc2c1NC(=O)c1cccnc1N2C1CC1 [NEVIRAPINE]	–	–	4.09 µM	> 15 µM	–	–	–	–
Cc1cccc(C)c1Oc1cc(Nc2ccc(C#N)cc2)ncc1[N+](=O)[O-]	< 1	> 126 µM	> 126 µM	126 µM	214	< 1	0.58 µM	–
N#Cc1ccc(Nc2cc(Oc3c(Cl)cccc3Cl)c([N+](=O)[O-])cn2)cc1	< 1	> 27.7 µM	> 27.7 µM	27.7 µM	44	< 1	0.62 µM	–
N#Cc1ccc(Nc2cc(Oc3c(Br)cc(Br)cc3Br)c([N+](=O)[O-])cn2)cc1	< 1	> 7.49 µM	> 7.49 µM	7.49 µM	65	< 1	0.11 µM	–
N#Cc1ccc(Nc2cc(Oc3c(Cl)cc([N+](=O)[O-])cc3Cl)c([N+](=O)[O-])cn2)cc1	< 1	> 26.5 µM	> 26.5 µM	26.5 µM	2	< 1	16.8 µM	–
Cc1cc(C)c(Oc2cc(Nc3ccc(C#N)cc3)ncc2[N+](=O)[O-])c(C)c1	< 1	> 69.9 µM	> 69.9 µM	69.9 µM	1250	< 1	0.056 µM	6.9 µM
Cc1cccc(C)c1Nc1cc(Nc2ccc(C#N)cc2)ncc1[N+](=O)[O-]	< 1	> 12.8 µM	> 12.8 µM	12.8 µM	< 1	< 1	> 12.8 µM	–
Cc1cc(Br)cc(C)c1Oc1cc(Nc2ccc(C#N)cc2)ncc1[N+](=O)[O-]	< 1	> 12.3 µM	> 12.3 µM	12.3 µM	45	< 1	0.27 µM	–
COc1cccc(OC)c1Oc1cc(Nc2ccc(C#N)cc2)ncc1[N+](=O)[O-]	< 1	> 319 µM	> 319 µM	319 µM	74	< 1	4.28 µM	–
Cc1cc(C#N)cc(C)c1Oc1cc(Nc2ccc([N+](=O)[O-])cc2)ncc1[N+](=O)[O-]	< 1	> 141 µM	> 141 µM	141 µM	200	< 1	0.72 µM	–
O=C1Nc2ccc(Cl)cc2[C@@](C#CC2CC2)(C(F)(F)F)O1 [EFAVIRENZ]	> 21	–	0.32 µM	> 6.34 µM	> 1110	–	0.0057 µM	–
Cc1cc(Cl)cc(C)c1Oc1cc(Nc2ccc(C#N)cc2)ncc1[N+](=O)[O-]	< 1	> 11.1 µM	> 11.1 µM	11.1 µM	70	< 1	0.16 µM	–
N#Cc1ccc(Nc2cc(Oc3c(F)cc(F)cc3F)c([N+](=O)[O-])cn2)cc1	< 1	> 3.54 µM	> 3.54 µM	3.54 µM	5	< 1	0.72 µM	–
